Data taken from ChEMBL document CHEMBL1143246, “Design and synthesis of bicyclic pyrimidinones as potent and orally bioavailable HIV-1 integrase inhibitors” (J Med Chem, 2008).

Assays:
[1] = Inhibition of recombinant HIV1 integrase strand transfer activity
[2] = tested on: Human immunodeficiency virus 1; experiment: Antiviral activity against HIV1 in human MT4 cell assessed as inhibition of virus spread in presence of 10% fetal bovine serum; assay type: functional; conditions: Human immunodeficiency virus 1, MT4; read-out: CIC95
In short: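 Spread of HIV-1 infection in MT-4 human T-lymphoid cell culture with 10% fetal bovine serum; CIC95 is the concentration inhibiting spread by ≥95%; mean of at least three independent experiments.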

[3] = tested on: Human immunodeficiency virus 1; experiment: Antiviral activity against HIV1 in human MT4 cell assessed as inhibition of virus spread in presence of 50% normal human serum; assay type: functional; conditions: Human immunodeficiency virus 1, MT4; read-out: CIC95
In short: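 Spread of HIV-1 infection in MT-4 human T-lymphoid cell culture with 50% normal human serum; CIC95 is the concentration inhibiting spread by ≥95%; mean of at least three independent experiments.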

Liver microsomes [4] = experiment: Metabolic stability in rat liver microsomes in presence of NADPH and UDPGA; assay type: ADME, Microsome
In short: (§1)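 Multiple time points over 1 h: compound 1 µM with liver microsomes 1 mg/mL, in the presence of both UDPGA and NADPH; degradation followed by LC/MS/MS.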

Liver [5] = experiment: Metabolic stability in dog liver microsomes in presence of NADPH and UDPGA; assay type: ADME, Canis lupus familiaris, Microsome; in short: as §1
[6] = Oral bioavailability in rat at 3 mg/kg; assay type: ADME, organism-based; conditions: in vivo
In short: (§2)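 In vivo PK: iv dosing in DMSO/PEG400/H₂O mixtures, oral dosing as methylcellulose suspension. Half-life was taken after iv dosing; AUC and Cmax after po dosing.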

[7] = Plasma clearance in dog at 1 mg/kg, iv or 2 mg/kg, po; assay type: ADME, organism-based, Canis lupus familiaris; in short: as §2
[8] = Plasma clearance in rat at 3 mg/kg, po or 3 mg/kg, iv; assay type: ADME, organism-based; in short: as §2
[9] = Protein binding in rat plasma; assay type: ADME, cell-free; conditions: read-out: PPB (converted)
In short: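 Plasma protein binding was measured by ultrafiltration after a 1 h incubation of compound in plasma at 37 °C.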

[10] = Protein binding in dog plasma; assay type: ADME, cell-free, Canis lupus familiaris; conditions: read-out: PPB (converted)
In short: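 Plasma protein binding measured by ultrafiltration after incubation at 37 °C for 1 h.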

Homo sapiens = organism: Homo sapiens; experiment: Protein binding in human plasma; conditions: read-out: PPB (converted)
[11] = Oral bioavailability in dog at 2 mg/kg; assay type: ADME, organism-based, Canis lupus familiaris; conditions: in vivo; in short: as §2
Liver microsomes [12] = experiment: Metabolic stability in human liver microsomes in presence of NADPH; assay type: ADME, Microsome
In short: (§3)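 Liver microsomes (1 mg/mL) with test compound at 2 µM, incubated with UDPGA or NADPH; degradation measured by LC/MS/MS after 1 h.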

Liver microsomes [13] = experiment: Metabolic stability in rat liver microsomes in presence of NADPH; assay type: ADME, Microsome; in short: as §3
Liver microsomes [14] = experiment: Metabolic stability in human liver microsomes in presence of UDPGA; assay type: ADME, Microsome; in short: as §3
Liver [15] = experiment: Metabolic stability in dog liver microsomes in presence of UDPGA; assay type: ADME, Canis lupus familiaris, Microsome
Liver [16] = experiment: Metabolic stability in dog liver microsomes in presence of NADPH; assay type: ADME, Canis lupus familiaris, Microsome; in short: as §3
Liver microsomes [17] = experiment: Metabolic stability in rat liver microsomes in presence of UDPGA; assay type: ADME, Microsome

| IC50 [1] | SMILES | IC95 [2] | IC95 [3] | further results |
| --- | --- | --- | --- | --- |
| 100 nM | CC(c1nc(O)c(O)c(C(=O)NCc2ccc(F)cc2)n1)N(C)C (configuration not stated) | 0.13 µM | 0.5 µM | – |
| 10 nM | CN1CCOCC1c1nc(O)c(O)c(C(=O)NCc2ccc(F)cc2)n1 (configuration not stated) | 0.03 µM | 0.23 µM | – |
| 60 nM | O=C(NCc1ccc(F)cc1)c1ncnc(O)c1O | > 10 µM | > 10 µM | – |
| 35 nM | CN(C)C(=O)C(=O)N(C)[C@@H]1CCCCn2c1nc(C(=O)NCc1ccc(F)cc1)c(O)c2=O | 0.021 µM | 0.042 µM | – |
| 10 nM | CN1CCN(S(=O)(=O)N(C)[C@@H]2CCCn3c2nc(C(=O)NCc2ccc(F)cc2)c(O)c3=O)CC1 | 0.013 µM | 0.02 µM | – |
| 7 nM | CN1CCN(S(=O)(=O)N(C)[C@H]2CCCn3c2nc(C(=O)NCc2ccc(F)cc2)c(O)c3=O)CC1 | 0.006 µM | 0.006 µM | Stability (Liver microsomes [4]): 10 µL/min/mg; Stability (Liver [5]): 8 µL/min/mg; bioavailability [6]: 15%; clearance [7]: 23 mL/min/kg; clearance [8]: 98 mL/min/kg; fraction unbound [9]: 0.24; fraction unbound [10]: 0.18 |
| 19 nM | CN(C)C(=O)C(=O)N(C)[C@@H]1CCCn2c1nc(C(=O)NCc1ccc(F)cc1)c(O)c2=O | 0.067 µM | 0.098 µM | – |
| 5 nM | CN(C)S(=O)(=O)N(C)[C@H]1CCCn2c1nc(C(=O)NCc1ccc(F)cc1)c(O)c2=O | 0.012 µM | 0.031 µM | fraction unbound (Homo sapiens): 0.13; bioavailability [6]: 49%; clearance [7]: 3.8 mL/min/kg; clearance [8]: 14 mL/min/kg; bioavailability [11]: 16% |
| 7 nM | CN(C(=O)CS(=O)(=O)N(C)C)[C@@H]1CCCn2c1nc(C(=O)NCc1ccc(F)cc1)c(O)c2=O | 0.031 µM | 0.062 µM | – |
| 7 nM | CN(C(=O)CS(=O)(=O)N(C)C)[C@H]1CCCn2c1nc(C(=O)NCc1ccc(F)cc1)c(O)c2=O | 0.016 µM | 0.031 µM | fraction unbound (Homo sapiens): 0.22; Stability (Liver microsomes [12]): 36 %/hr; Stability (Liver microsomes [13]): 51 %/hr; Stability (Liver microsomes [14]): 46 %/hr; bioavailability [6]: 17%; Stability (Liver [15]): 24 %/hr; clearance [8]: 55 mL/min/kg; fraction unbound [9]: 0.26; fraction unbound [10]: 0.29; Stability (Liver [16]): 15 %/hr; Stability (Liver microsomes [17]): 47 %/hr |
| 5 nM | O=C(NCc1ccc(F)cc1)c1nc2n(c(=O)c1O)CCCC2 | – | – | – |
| – | CN1CCOCC1c1nc(C(=O)NCc2ccc(F)cc2)c(O)c(=O)n1C (configuration not stated) | 0.06 µM | 0.1 µM | – |
| 8 nM | O=C(NCc1ccc(F)cc1)c1nc2n(c(=O)c1O)CCC2 | – | – | – |
| 19 nM | O=C(NCc1ccc(F)cc1)c1nc2n(c(=O)c1O)CCCCC2 | – | – | – |
| 16 nM | CN(C1CCCCn2c1nc(C(=O)NCc1ccc(F)cc1)c(O)c2=O)S(C)(=O)=O (racemic) | 0.031 µM | 0.125 µM | – |
| 18 nM | CN(C(=O)C(F)F)C1CCCn2c1nc(C(=O)NCc1ccc(F)cc1)c(O)c2=O (racemic) | 0.5 µM | 1 µM | – |
| 8 nM | CC(=O)N(C)C1CCCCn2c1nc(C(=O)NCc1ccc(F)cc1)c(O)c2=O (racemic) | 0.25 µM | 0.5 µM | – |
| 62 nM | CN(Cc1ccccc1)C1CCCCn2c1nc(C(=O)NCc1ccc(F)cc1)c(O)c2=O (racemic) | – | – | – |
| 4 nM | CN(Cc1ccccc1)C1CCCn2c1nc(C(=O)NCc1ccc(F)cc1)c(O)c2=O (racemic) | – | – | – |
| 9 nM | CC(=O)N(C)C1CCn2c1nc(C(=O)NCc1ccc(F)cc1)c(O)c2=O (racemic) | > 1 µM | > 1 µM | – |
| 6 nM | CC(=O)N(C)C1CCCn2c1nc(C(=O)NCc1ccc(F)cc1)c(O)c2=O (racemic) | 1 µM | 1 µM | – |
| 17 nM | CN(C(=O)CS(C)(=O)=O)C1CCCCn2c1nc(C(=O)NCc1ccc(F)cc1)c(O)c2=O (racemic) | 0.063 µM | 0.125 µM | – |
| 20 nM | CN(C)C(=O)C(=O)N(C)C1CCn2c1nc(C(=O)NCc1ccc(F)cc1)c(O)c2=O (racemic) | > 1 µM | > 1 µM | – |
| 13 nM | CN(C)C(=O)C(=O)N(C)C1CCCCn2c1nc(C(=O)NCc1ccc(F)cc1)c(O)c2=O (racemic) | 0.094 µM | 0.063 µM | – |

| IC50 [1] | SMILES | IC95 [2] | IC95 [3] | further results |
| --- | --- | --- | --- | --- |
| 5 nM | O=C(NCc1ccc(F)cc1)c1nc2n(c(=O)c1O)CCCC2N1CCOCC1 (racemic) | – | – | – |
| 11 nM | CN(C1CCCn2c1nc(C(=O)NCc1ccc(F)cc1)c(O)c2=O)S(=O)(=O)N1CCOCC1 (racemic) | 0.015 µM | 0.031 µM | – |
| 5 nM | CN(C)S(=O)(=O)N(C)C1CCCn2c1nc(C(=O)NCc1ccc(F)cc1)c(O)c2=O (racemic) | 0.016 µM | 0.021 µM | – |
| 45 nM | CN(C)S(=O)(=O)N(C)C1CCn2c1nc(C(=O)NCc1ccc(F)cc1)c(O)c2=O (racemic) | > 1 µM | > 1 µM | – |
| 14 nM | CN1CCCN(C2CCCn3c2nc(C(=O)NCc2ccc(F)cc2)c(O)c3=O)S1(=O)=O (racemic) | 0.016 µM | 0.047 µM | – |
| 10 nM | CN(C)S(=O)(=O)N(C)C1CCCCn2c1nc(C(=O)NCc1ccc(F)cc1)c(O)c2=O (racemic) | 0.031 µM | 0.125 µM | – |
| 9 nM | CN(C1CCCn2c1nc(C(=O)NCc1ccc(F)cc1)c(O)c2=O)S(=O)(=O)N1CCCCC1 (racemic) | 0.063 µM | 0.125 µM | – |
| 4 nM | O=C(NCc1ccc(F)cc1)c1nc2n(c(=O)c1O)CCCC2N1CCCCC1 (racemic) | – | – | – |
| 7 nM | CN1CCN(S(=O)(=O)N(C)C2CCCn3c2nc(C(=O)NCc2ccc(F)cc2)c(O)c3=O)CC1 (racemic) | 0.006 µM | 0.02 µM | – |
| 7 nM | Cc1nn(C)c(C)c1S(=O)(=O)N(C)C1CCCn2c1nc(C(=O)NCc1ccc(F)cc1)c(O)c2=O (racemic) | 0.021 µM | 0.063 µM | Stability (Liver microsomes [14]): 90 %/hr; Stability (Liver [15]): 78 %/hr; Stability (Liver microsomes [17]): 94 %/hr |
| 7 nM | CN(C)C1CCn2c1nc(C(=O)NCc1ccc(F)cc1)c(O)c2=O (racemic) | – | – | – |
| 7 nM | CS(=O)(=O)CC(=O)NC1CCCn2c1nc(C(=O)NCc1ccc(F)cc1)c(O)c2=O (racemic) | 1 µM | 1 µM | – |
| 6 nM | CN(C(=O)CS(C)(=O)=O)C1CCCn2c1nc(C(=O)NCc1ccc(F)cc1)c(O)c2=O (racemic) | 0.016 µM | 0.022 µM | fraction unbound (Homo sapiens): 0.3 |
| 9 nM | CN(C(=O)CS(=O)(=O)N(C)C)C1CCCn2c1nc(C(=O)NCc1ccc(F)cc1)c(O)c2=O (racemic) | 0.016 µM | 0.047 µM | fraction unbound (Homo sapiens): 0.19 |
| 63 nM | O=C(NCc1ccc(F)cc1)c1nc2n(c(=O)c1O)CCCC2N1CCCC1 (racemic) | – | – | – |
| 12 nM | CN(C1CCCn2c1nc(C(=O)NCc1ccc(F)cc1)c(O)c2=O)S(C)(=O)=O (racemic) | 0.026 µM | 0.086 µM | Stability (Liver microsomes [14]): 74 %/hr; bioavailability [6]: 47%; Stability (Liver [15]): 29 %/hr; clearance [8]: 48 mL/min/kg; Stability (Liver microsomes [17]): 88 %/hr |
| 550 nM | CN(C)C1CCCCn2c1nc(C(=O)NCc1ccc(F)cc1)c(O)c2=O (racemic) | – | – | – |
| 3 nM | CN(C(=O)Cn1cccn1)C1CCCn2c1nc(C(=O)NCc1ccc(F)cc1)c(O)c2=O (racemic) | > 1 µM | > 1 µM | – |
| 10 nM | CN(C(=O)c1nc2ncccn2n1)C1CCCn2c1nc(C(=O)NCc1ccc(F)cc1)c(O)c2=O (racemic) | 0.25 µM | 0.25 µM | – |
| 7 nM | CN(C1CCCn2c1nc(C(=O)NCc1ccc(F)cc1)c(O)c2=O)S(=O)(=O)N1CCCC1 (racemic) | 0.016 µM | 0.047 µM | – |
| 6 nM | CN1CCCN(C2CCCCn3c2nc(C(=O)NCc2ccc(F)cc2)c(O)c3=O)S1(=O)=O (racemic) | 0.078 µM | 0.156 µM | – |
| 7 nM | CN(C)C(=O)C(=O)N(C)C1CCCn2c1nc(C(=O)NCc1ccc(F)cc1)c(O)c2=O (racemic) | 0.038 µM | 0.04 µM | – |
| 62 nM | O=C(NCc1ccc(F)cc1)c1nc2n(c(=O)c1O)CCCCC2N1CCOCC1 (racemic) | – | – | – |
| 69 nM | CN(C)C1CCCn2c1nc(C(=O)NCc1ccc(F)cc1)c(O)c2=O (racemic) | – | – | – |
